Fewer inactive variants are shown than the library holds.
B1: tRNA (parent)
chain: GUUCCGUUGGCGUAAUGGUAACGCGUCUCCCUCCUAAGGAGAAGACUGCGGGUUCGAGUCCCGUACGGAACG

Variants of: B1
Experiment: yeast fitness relative to wild type (ratio to wild type); higher = fitter; tRNA-Arg(CCU), competitive growth, 37 C, YPD
Method in brief: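 Changes in genotype frequencies gave Darwinian fitness relative to wild type. Frequencies were read by 100-nucleotide paired-end sequencing of gene amplicons before and after pooled Saccharomyces cerevisiae strains, carrying tRNA-Arg(CCU) gene variants at the native locus, were competed in YPD at 37°C for 24 hours in six replicates. A genotype was kept only with ≥ 100 starting reads, and estimates < 0.5 were set to 0.5.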

Row | Variant | yeast fitness
1 | U13A A42U A70G | 0.745
2 | G12C C22G A40C | 1.03
3 | G12C C34U G44A G52A C55U | ≤ 0.5
4 | U13A U47C A69U | 0.743
5 | U13A C22A A42U | 0.582
6 | G12C U28A C66U G68A | ≤ 0.5
7 | U13A A40C A69G | 0.629
8 | U13A A14C C22A U54C | ≤ 0.5
9 | U13A A43C A57C A70U | 0.551
10 | U13A U32C A65C | 0.539
11 | U13A U28G G50C A57U C62A | 0.931
12 | U13A C66U G68C | 0.51
13 | G12C U28A | 1.04
14 | G12C C29G G48C | ≤ 0.5
15 | U13A A42C C66U | 0.76
16 | G12C C30U C33G U47G | ≤ 0.5
17 | U13A G50U G68C | 0.515
18 | U13A C29G C46G | 0.583
19 | G12C C31G G51A C55G A57G G68C | ≤ 0.5
20 | G12C C22G G23A C55A | ≤ 0.5
21 | U13A C33A A36U A70C | 0.518
22 | U13A G23C A37C G38A | 0.554
23 | U13A C33G A40G C60A | ≤ 0.5
24 | G12C U54A | 0.701

Row | Variant | yeast fitness
25 | G12C U54C | 0.702
26 | G12C G41C C66U | 0.551
27 | U13A C66U | 0.857
28 | U13A A57U | 0.681
29 | U13A C24G U28A C30U C31G G41C G56A A57C | ≤ 0.5
30 | G12C U16A C60G C61U | ≤ 0.5
31 | G12C A40G | 0.683
32 | G12C A40C | 0.722
33 | U13A C27U U64C | 0.937
34 | G12C C62G C66U | ≤ 0.5
35 | U13A A15G A65G | 0.877
36 | U13A C33G A37G | ≤ 0.5
37 | U13A C27G | 0.621
38 | U13A G23A A36C G38A C61G | ≤ 0.5
39 | G12C C27G A37G | ≤ 0.5
40 | U13A C49U A65C | 0.624
41 | U13A A21C C24A G25C C66G | 0.512
42 | U13A U59C C66A | ≤ 0.5
43 | U13A C31G C46G A69C | ≤ 0.5
44 | G12C C24U C46U C49G C62A | ≤ 0.5
45 | G12C C24U A40U | ≤ 0.5
46 | U13A C22U C66U | 0.534
47 | U13C A14G | 0.704
48 | G12C C49A | 0.562

Row | Variant | yeast fitness
49 | G12C C49U | 0.893
50 | G12C G17A C46G C66A | ≤ 0.5
51 | U13A A15G U47A U64G | ≤ 0.5
52 | U13A C46U U64C A69U | ≤ 0.5
53 | U13C A14C U16C U64C A65C | ≤ 0.5
54 | U13A C22U A37G | 0.533
55 | U13A C27U A70U | 0.867
56 | U13A G23C U32G G58C C61A A65U | ≤ 0.5
57 | G12U G38A G52A G56C | ≤ 0.5
58 | G12C U19A C27G A65C G68A | ≤ 0.5
59 | U13A A37U | 0.63
60 | G12C U16C C31G | ≤ 0.5
61 | U13A A57U U64G A65G | ≤ 0.5
62 | U13A G17A U32A | ≤ 0.5
63 | U13A A14C C22A C31A A37G C55U A57G | ≤ 0.5
64 | U13A A45G A65C | 0.656
65 | G12C C31U C62G | 0.557
66 | U13A C27G A43C A45U U64C | 0.582
67 | U13A C55U A69C | 0.599
68 | G12C G18C U54C | ≤ 0.5
69 | G12C C27A A37G C49U | ≤ 0.5
70 | U13A G18C A36G G41C C55U | 0.55
71 | G12C G56A | 0.838
72 | G12C G56C | 0.694

Row | Variant | yeast fitness
73 | G12C U13A G38A | 0.576
74 | G12C G38A A40G A42C | ≤ 0.5
75 | G12C C29G G51A G68C | ≤ 0.5
76 | G12U C33U C34G | ≤ 0.5
77 | G12C A43C C61G | ≤ 0.5
78 | G12C C24U C46U C49G | ≤ 0.5
79 | G12C C46U C49G | 0.622
80 | U13A G48A | 1.03
81 | G12C U13C U16A | 0.704
82 | G12C C29U G58U C61U | ≤ 0.5
83 | G12U G23A A36G G39A | ≤ 0.5
84 | G12C C29U G51A G56A G63C | 0.574
85 | G12C G41A C60G A65G | 0.519
86 | U13A A15G C27U C62A G63A A70C | ≤ 0.5
87 | U13A C46G G63C C66A | ≤ 0.5
88 | U13A U53A C61U | ≤ 0.5
89 | G12C C24G A40G | ≤ 0.5
90 | U13A C31G | 1.05
91 | U13A G56A | 0.927
92 | G12C U13C C22U A43C G68C | ≤ 0.5
93 | G12C A40G G58C C61G A65C | ≤ 0.5
94 | U13A A14C U19C U32A G63C | 0.64
95 | G12C G25A C49U | 0.67
96 | U13A A20U A37C | 0.557

Row | Variant | yeast fitness
97 | G12C C22G G23A A37C A43C C62G G63A C66G A69G | ≤ 0.5
98 | U13A G48C C55G | 0.554
99 | U13A G50C U59A | 0.594
100 | G12C C49U G52C A57C A65C | 0.53
101 | U13A C24U C55G | 0.537
102 | G12C U47C | 0.958
103 | G12C G39C G68C | ≤ 0.5
104 | G12C A43G G63A | 0.556
105 | G12C C33U C46G U54A | ≤ 0.5
106 | U13A A15C C46U | 0.612
107 | G12C U32C A65G | 0.569
108 | U13A C29U | 0.786
109 | U13A U28A C30G C46U G56C | ≤ 0.5
110 | G12C C22A | 1
111 | G12C U13G A15C A36U C55G | ≤ 0.5
112 | G12C U32G C33G | 0.543
113 | G12C G50U | 0.836
114 | G12C G50A | 0.736
115 | U13A C24U G51C | 0.542
116 | G12C G58C C60A A65C | ≤ 0.5
117 | G12C U19A C27G | 0.692
118 | G12C G18C G50C | ≤ 0.5
119 | U13A C62G C66A | ≤ 0.5
120 | G12C C24U G48C G68A A69C | ≤ 0.5

Row | Variant | yeast fitness
121 | U13A G23C C27G U53C | ≤ 0.5
122 | U13A C34U A36G | ≤ 0.5
123 | G12C C30G A37G U47G | ≤ 0.5
124 | G12C A65C | 0.783
125 | G12C A65G | 0.783
126 | U13A U35C C46U C55G | ≤ 0.5
127 | U13A C27A A36G A42C | ≤ 0.5
128 | U13A C24U U59C G67A | ≤ 0.5
129 | G12C C55U | 0.734
130 | U13A C62U | 1.05
131 | G12C G25A C33G A37G A40C C49G G67C | ≤ 0.5
132 | U13A C27A C61U C66U | ≤ 0.5
133 | U13A C27U A69U | 0.864
134 | G12C U28A G50A | 0.606
135 | U13A A21C | 0.65
136 | U13A C22A C46U | 0.633
137 | U13A G18A | 0.705
138 | G12C U59G | 0.79
139 | U13A A14U C24G U28G C31U C66U | ≤ 0.5
140 | U13A G18C A36G G41C G67A | ≤ 0.5
141 | G12C C24U C55U G68C | 0.55
142 | G12C U13C A20C C24G G39C | ≤ 0.5
143 | U13A C24A A45U G50A G56A | ≤ 0.5
144 | G12C G68A | 0.945

Row | Variant | yeast fitness
145 | G12C C27U | 0.805
146 | G12C A42U | 0.698
147 | U13A A36G G56A | 0.679
148 | U13A C22A A36U A65G | ≤ 0.5
149 | U13A C29U C31U G50C | 0.508
150 | U13A C22A A36U | ≤ 0.5
151 | U13A A20G C24U U59C | ≤ 0.5
152 | G12C A45U C61G | 0.528
153 | U13A C22G C31G C61A | 0.512
154 | G12C U26A U35A | ≤ 0.5
155 | U13A A20C C34U G50C A69U | ≤ 0.5
156 | U13A G23A A36C G38A C60G C62G | 0.557
157 | U13A C22G G25C C27U C30G | ≤ 0.5
158 | U13A G52A C55U | ≤ 0.5
159 | G12C C29G C46G G51A G52A | ≤ 0.5
160 | U13A A43G A45G G50C C60A A69C | 0.534
161 | G12C C30G A37U G41A G58C | 0.581
162 | U13A C24G G25A C31U | ≤ 0.5
163 | G12C G17C C22A A42C | ≤ 0.5
164 | G12C C27U G50A | ≤ 0.5
165 | U13A A45U | 1
166 | G12C G17A | 0.673
167 | G12C C29A A45U G56A | ≤ 0.5
